Measured values reported in PMC4767718 (Drugs in R&D, 2015).
Where two headings read alike, the source gives them in different places.

Legend:
[1] = cited from earlier work
[2] = acidic pH / acidic solution; cited from earlier work
[3] = format: in vivo, human; settings: single 50 mg ECT; for half-life: human, plasma, oral, 50 mg, Mean t½ (SD)
Procedure, shortened: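 Randomized two-way crossover on day 1 of cycles 1 and 2. Fasted arm: ~10 h overnight fast. Fed arm: high-fat meal (54 g fat, 1036 calories) ~30 min predose, ≥75 % eaten. Tablet taken with 240 mL water, then no food for 4 h. Non-compartmental parameters. Ratio 90 % CIs from ANOVA on log data (patient random effect).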

advanced solid tumors = experiment: Tumor response by RECIST version 1.1; format: in vivo, human
Procedure, shortened: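 RECIST 1.1 response assessed at baseline, end of cycles 2, 4 and 6, then every 3 cycles (9 weeks) until progression. Oral dosing 40 mg twice daily on days 3–9 of cycles 1–2 (escalation to 50 mg allowed in cycle 2). Afterwards, 40 or 50 mg twice daily on days 1–7 of 21-day cycles.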

[4] = Safety: drug-related adverse events graded by NCI-CTCAE version 3.0; format: in vivo, human
Procedure, shortened: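 Adverse events monitored throughout and graded by NCI-CTCAE v3.0, alongside regular hematology, clinical chemistry, vital signs and ECOG status. Single oral dose on day 1 of cycles 1–2. Then 40 mg twice daily on days 3–9 (50 mg allowed in cycle 2), followed by 14-day rest. Afterwards, 40 or 50 mg twice daily on days 1–7 of 21-day cycles.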

[5] = dose range of 5–200 mg/day; earlier trials, no reference given; cited from earlier work
[6] = 24 patients, during the first two cycles
[7] = N = 24, all alisertib treatments

## Cc1nc(Nc2ncc(C(=O)Nc3c(C)cccc3Cl)s2)cc(N2CCN(CCO)CC2)n1 [dasatinib]
[1]; 100 mg dose following a high-fat meal (30 min)
  Increase in the mean AUC after a high-fat meal: 14%

## C#Cc1cccc(Nc2ncnc3cc(OCCOC)c(OCCOC)cc23)c1 [erlotinib]
[1]; single-dose crossover study
  Change of systemic exposure under fed compared with fasted conditions: approximately doubled

## CS(=O)(=O)CCNCc1ccc(-c2ccc3ncnc(Nc4ccc(OCc5cccc(F)c5)c(Cl)c4)c3c2)o1 [Lapatinib]
[1]; low-fat meal
  AUC increase when administered with food: approximately three

## COc1cc(Nc2ncc3c(n2)-c2ccc(Cl)cc2C(c2c(F)cccc2OC)=NC3)ccc1C(=O)O [Alisertib]
[2]
  Solubility: reduced
[3]; fasted state, n = 11
  half-life: 16.7 h
[3]; fed state, n = 14
  half-life: 14.9 h
[3]
  AUCtlast geometric mean ratio, fed versus fasted (90 % CI): 1.04 (0.80–1.34)
  Cmax geometric mean ratio, fed versus fasted (90 % CI): 0.84 (0.66–1.06)
  Decrease in geometric mean Cmax after high-fat meal compared with fasted: 16%
[3]; n = 11
  AUCinf geometric mean ratio, fed versus fasted (90 % CI): 0.94 (0.68–1.32)
[3]; n = 11, listed as alisertib
  AUCinf geometric mean ratio, fed versus fasted (90 % CI): 0.94
[3]; 90 % CI 66–106
  Geometric mean Cmax under fed conditions as % of that under fasted conditions: 84%
[3]; 90 % CI 68–132 %
  Geometric mean AUCinf under fed conditions as % of that under fasted conditions: 94%
Advanced solid tumors; 24 patients evaluable, alisertib 40 to 50 mg twice daily
  Patients with best response of stable disease: 50%
Advanced solid tumors; of 12 patients with stable disease
  Patients with stable disease lasting more than 3 months: seven
[4]; 24 patients
  Discontinuation of treatment due to AEs: No patient discontinued treatment due to AEs
  Patients reporting at least one drug-related AE: 96%
  Patients with AEs considered serious and related to alisertib: 13%
  Patients with drug-related grade 3/4 leukopenia: 38%
  Patients with drug-related grade 3/4 neutropenia: 50%
  Patients with drug-related grade 3/4 thrombocytopenia: 21%
  Patients with drug-related grade 3 or higher AEs: 67%
[4]; 24 patients, any grade
  Patients with drug-related alopecia: 50%
  Patients with drug-related diarrhea: 25%
  Patients with drug-related fatigue: 21%
  Patients with drug-related nausea: 21%
[4]; [6]
  Serious related grade 3/4 febrile neutropenia: 2 n
  Serious related grade 3 neutropenia: 1 n
[4]; [7]
  Drug-related AST increased, all grades: 3 (13) n (%)
  Drug-related AST increased, grade ≥3: 0 n (%)
  Drug-related alopecia, all grades: 12 (50) n (%)
  Drug-related alopecia, grade ≥3: 0 n (%)
  Drug-related anemia, all grades: 7 (29) n (%)
  Drug-related anemia, grade ≥3: 3 (13) n (%)
  Drug-related anorexia, all grades: 4 (17) n (%)
  Drug-related anorexia, grade ≥3: 0 n (%)
  Drug-related diarrhea, all grades: 6 (25) n (%)
  Drug-related diarrhea, grade ≥3: 1 (4) n (%)
  Drug-related fatigue, all grades: 5 (21) n (%)
  Drug-related fatigue, grade ≥3: 1 (4) n (%)
  Drug-related febrile neutropenia, all grades: 2 (8) n (%)
  Drug-related febrile neutropenia, grade ≥3: 2 (8) n (%)
  Drug-related leukopenia, all grades: 13 (54) n (%)
  Drug-related leukopenia, grade ≥3: 9 (38) n (%)
  Drug-related nausea, all grades: 5 (21) n (%)
  Drug-related nausea, grade ≥3: 0 n (%)
  Drug-related neutropenia, all grades: 17 (71) n (%)
  Drug-related neutropenia, grade ≥3: 12 (50) n (%)
  Drug-related stomatitis, all grades: 4 (17) n (%)
  Drug-related stomatitis, grade ≥3: 0 n (%)
  Drug-related thrombocytopenia, all grades: 7 (29) n (%)
  Drug-related thrombocytopenia, grade ≥3: 5 (21) n (%)
[5]
  Pharmacokinetics, dose linearity: linear

## COc1cc2ncnc(Nc3ccc(F)c(Cl)c3)c2cc1OCCCN1CCOCC1 [gefitinib]
[1]
  Effect of food on systemic exposure: unaffected by food
